Source: ChEMBL document CHEMBL4513216, “Probing the Open Global Health Chemical Diversity Library for Multistage-Active Starting Points for Next-Generation Antimalarials” (ACS Infect Dis, 2020)

Assay: Toxicity liver stage against HepG2, at 10uM
Format: cell-based
Parameters: test concentration 10 uM, cell line HepG2-A16-CD81EGFP
Details: human, HepG2-A16-CD81EGFP cells; read-out: INHIBITION
Procedure, shortened: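 Uninfected HepG2-A16-CD81EGFP cells, 3 × 10^3 per well, 1536-well, plated on prespotted compound at 10 μM final, parasite-free screening media added to match infected plates; puromycin 10 μM positive, DMSO 0.5% negative; run in parallel with 48 h PbLuc assay at 37 °C, 5% CO2; viability by CellTiter-Glo luminescence, normalized to controls.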

SMILES: Cc1cnn(C2CN(CC(O)c3ccc(F)cc3)C2)c1 (stereo unspecified)
- cytotoxicity at 10 µM: 11.9%

SMILES: Cc1ccccc1C1(C(=O)N2CCOC(C)C2)CCOCC1 (stereo unspecified)
- cytotoxicity at 10 µM: 5.33%

SMILES: O=C(CCn1c(=O)oc2ccccc21)NCC(O)c1ccccc1 (stereo unspecified)
- cytotoxicity at 10 µM: -15.6%

SMILES: Fc1cnc(N2CCN3C[C@H](Oc4cccnc4)C[C@H]3C2)nc1
- cytotoxicity at 10 µM: 13.1%

SMILES: CC(C)c1noc(CCCC(=O)NCC2CCS(=O)(=O)C2)n1 (stereo unspecified)
- cytotoxicity at 10 µM: -22.3%

SMILES: O=C(c1ccc(N2CCCC2)nc1)N1CCCC(c2nccs2)C1 (stereo unspecified)
- cytotoxicity at 10 µM: 15.4%

SMILES: O=C(NCC(=O)N1CCCC1)c1nn(-c2ccccc2F)cc1O
- cytotoxicity at 10 µM: 6.53%

SMILES: COC(=O)C(C)CN(Cc1ccccc1)C(=O)CN1CCCNC1=O (stereo unspecified)
- cytotoxicity at 10 µM: 0.124%

SMILES: CC(C)(C)NS(=O)(=O)c1ccccc1CNCc1ccccc1
- cytotoxicity at 10 µM: 5.74%

SMILES: Cc1ccc(S(=O)(=O)N(C)Cc2cnccn2)cc1N(C)C
- cytotoxicity at 10 µM: 12%

SMILES: O=C(c1ccn(-c2ccc(F)cc2)n1)N1CCCC(n2ccnc2)C1 (stereo unspecified)
- cytotoxicity at 10 µM: -16.3%

SMILES: Fc1cccc(-c2nc(CN3CCCC3Cn3cccn3)co2)c1 (stereo unspecified)
- cytotoxicity at 10 µM: -11%

SMILES: Cc1nc(C)n(CC2CN(Cc3nccs3)Cc3nccn3C2)n1 (stereo unspecified)
- cytotoxicity at 10 µM: -140%

SMILES: Cc1ncsc1CN1CC[C@](C)(O)[C@@H](Oc2cccc(F)c2)C1
- cytotoxicity at 10 µM: -14.8%

SMILES: CCN1C(=O)C[C@@H]2[C@@H]1CCN2S(=O)(=O)Cc1ccc(C)cc1
- cytotoxicity at 10 µM: -6.22%

SMILES: Cc1cnc(N2CC3(CCN(C(=O)c4cccnc4)C3)C2)nc1
- cytotoxicity at 10 µM: 2.55%

SMILES: CCN(Cc1ccco1)C(=O)C1=NN(c2ccccc2)C(=O)CN1
- cytotoxicity at 10 µM: 6.35%

SMILES: CCc1nc(CC(=O)N2CCN(c3cnccn3)CC2)cs1
- cytotoxicity at 10 µM: 1.97%

SMILES: CN1CCC(N(C)C(=O)Nc2ccc(Cl)cc2)CC1
- cytotoxicity at 10 µM: -0.211%

SMILES: CN(Cc1ccc(OCC(=O)N2CCOCC2)cc1)S(C)(=O)=O
- cytotoxicity at 10 µM: 4.64%

SMILES: CC(CNC(=O)c1ccc(C#N)cc1)N1CCc2ccccc21 (stereo unspecified)
- cytotoxicity at 10 µM: 2.84%

SMILES: Nc1nc(NCCc2[nH]nc3c2CCCC3)cc(N2CCOCC2)n1
- cytotoxicity at 10 µM: 0.666%

SMILES: COc1ccccc1C(C)CC(=O)N1CC[C@H](O)C1 (stereo partly specified)
- cytotoxicity at 10 µM: -55.7%

SMILES: CC(C)C(C)NC(=O)CNc1cc2c(cc1Cl)NC(=O)CO2 (stereo unspecified)
- cytotoxicity at 10 µM: 0.529%

SMILES: COCCN1CCC(NC(=O)C(C)C)CC1
- cytotoxicity at 10 µM: -2.45%

SMILES: CCN1C(=O)[C@H]2CN(CC(C)C)C[C@H]2C12CCN(S(C)(=O)=O)CC2
- cytotoxicity at 10 µM: 10.3%

SMILES: CSCCCNC(=O)c1coc(Cn2cnc3ccccc32)n1
- cytotoxicity at 10 µM: -6.33%

SMILES: Cc1n[nH]c(C)c1S(=O)(=O)N1CCC(Oc2cnccn2)CC1
- cytotoxicity at 10 µM: 3.15%

SMILES: Fc1cccc(NCc2ncc[nH]2)c1
- cytotoxicity at 10 µM: -9.16%

SMILES: Cc1ccc(C)c(-c2csc(N)c2C#N)c1
- cytotoxicity at 10 µM: 5.47%

SMILES: COCCOCC(=O)N1C[C@@H]2CC[C@H]1CN(C1Cc3ccccc3C1)C2
- cytotoxicity at 10 µM: -9.04%

SMILES: COc1cc(C(=O)N(Cc2ccco2)C2CC2)cc2c1OCCO2
- cytotoxicity at 10 µM: 2.35%

SMILES: CC1COc2ccccc2N1C(=O)c1ccc(=O)n(C)c1 (stereo unspecified)
- cytotoxicity at 10 µM: -3.42%

SMILES: O=C(CC1Cn2ncnc2NC1=O)Nc1ccccc1 (stereo unspecified)
- cytotoxicity at 10 µM: 6.11%

SMILES: Cc1cc(C(=O)N(CCN(C)C)Cc2ccc(Cl)cc2)no1
- cytotoxicity at 10 µM: 0.242%

SMILES: CN1CC(=O)N(c2cccc(F)c2)CC12CCN(S(C)(=O)=O)C2 (stereo unspecified)
- cytotoxicity at 10 µM: 1.52%

SMILES: CC(C)OCCC(=O)NCC(O)c1c(F)cccc1F (stereo unspecified)
- cytotoxicity at 10 µM: -6.51%

SMILES: CNC(=O)CN1CCCC12CCN(C(=O)c1ccccc1F)CC2
- cytotoxicity at 10 µM: 1.58%

SMILES: COc1c(C2CCCN2CC(=O)Nc2nccs2)c(C)nn1C (stereo unspecified)
- cytotoxicity at 10 µM: -2.38%

SMILES: COc1ccc(C2CCCN2C(=O)NCCn2ccnc2)cc1OC (stereo unspecified)
- cytotoxicity at 10 µM: -2.16%

SMILES: COc1ccccc1OCc1cc(C(=O)N2C[C@H](O)[C@@H](N(C)C)C2)n[nH]1
- cytotoxicity at 10 µM: 3.2%

SMILES: Cc1csc(CNc2cccc(OCCN3CCCC3)c2)n1
- cytotoxicity at 10 µM: -4.49%

SMILES: O=C(NCCc1cccs1)NCC(O)c1cccc(F)c1 (stereo unspecified)
- cytotoxicity at 10 µM: -4.07%

SMILES: CN1CCC(O)(CNC(=O)c2cc(COc3cccc(F)c3)[nH]n2)CC1
- cytotoxicity at 10 µM: 2.91%

SMILES: CCOc1ccc(Cl)c(C(=O)N2CCN(C(=O)OC)CC2)n1
- cytotoxicity at 10 µM: -6.33%

SMILES: COc1cccc(NC(=O)N2CC[C@@H]3CN(C)S(=O)(=O)[C@@H]3CC2)c1
- cytotoxicity at 10 µM: 7.3%

SMILES: CCC(C(=O)NC1(C(N)=O)CCCC1)n1cccn1 (stereo unspecified)
- cytotoxicity at 10 µM: -9.13%

SMILES: Cc1occc1C(=O)NCC(=O)N(C)CCCOc1ccc(F)cc1
- cytotoxicity at 10 µM: -41.9%

SMILES: CN(C)C1CCN(C(=O)c2ccc(Cn3ccccc3=O)o2)CC1
- cytotoxicity at 10 µM: -2.11%

SMILES: CN(Cc1cccnc1)C[C@H]1CC[C@@H](Cc2ccc3c(cnn3C)c2)O1
- cytotoxicity at 10 µM: 5.15%

SMILES: Cn1cc(C2CC(=O)NC23CCN(Cc2nccs2)CC3)cn1 (stereo unspecified)
- cytotoxicity at 10 µM: 1.06%

SMILES: O=C(Nc1cccnc1)[C@H]1CN(Cc2ccccn2)C[C@H]2OCC[C@@H]12
- cytotoxicity at 10 µM: -107%

SMILES: O=C1NC(c2ccccc2)=N[C@@]12CC[C@@H]1CN(Cc3ccoc3)C[C@@H]12
- cytotoxicity at 10 µM: 5.22%

SMILES: O=C(CC1CC1)N1CCN(Cc2cccnc2)c2ncccc2C1
- cytotoxicity at 10 µM: 5.15%

SMILES: CCOc1cccc(C(=O)NCCC(=O)NCc2ccncc2)c1
- cytotoxicity at 10 µM: 0.961%

SMILES: CNC(=O)[C@H]1C[C@@H]2CN(S(=O)(=O)c3cccc(C)c3)C[C@@H]2N1C
- cytotoxicity at 10 µM: 1.59%

SMILES: CC(=O)NC(C)c1ccc(OCC2CC2)c(F)c1 (stereo unspecified)
- cytotoxicity at 10 µM: -7.81%

SMILES: COc1ccc(C2=CCN(C(=O)C3CCS(=O)(=O)C3)CC2)cc1 (stereo unspecified)
- cytotoxicity at 10 µM: -7.45%

SMILES: CN(C)C(=O)N1CCC2(CCCN(CCOc3ccccc3)C2)C1 (stereo unspecified)
- cytotoxicity at 10 µM: -0.537%

SMILES: Cc1nc(-c2ccccc2C)n(CC(=O)NC2CCCC2)n1
- cytotoxicity at 10 µM: 5.48%

SMILES: CCNC(=O)[C@@H]1C[C@H](N)CN1C1CCN(c2ccccc2OC)CC1
- cytotoxicity at 10 µM: -43.9%

SMILES: COc1ccccc1CC(C)N(C)S(C)(=O)=O (stereo unspecified)
- cytotoxicity at 10 µM: 14%

SMILES: CCOc1ccc(Cl)cc1C(C(=O)O)N1CCOCC1 (stereo unspecified)
- cytotoxicity at 10 µM: -0.924%

SMILES: COCCCNC(=O)CN(C)C(=O)c1ccc(OC)cc1O
- cytotoxicity at 10 µM: -10.7%

SMILES: Cn1cc(CNCC2(O)CCCN(Cc3ccc(F)c(F)c3)C2=O)cn1 (stereo unspecified)
- cytotoxicity at 10 µM: -14.5%

SMILES: CCc1nc(C2CCCN(C(=O)c3ccc(Cl)cc3)C2)no1 (stereo unspecified)
- cytotoxicity at 10 µM: 5.71%

SMILES: COc1ccc([C@@H]2CN(c3cc(C(=O)O)ccn3)C[C@H]2N(C)C)cc1
- cytotoxicity at 10 µM: 10.3%

SMILES: N#Cc1cccc(NC2CC(=O)N(Cc3cccc(F)c3)C2)n1 (stereo unspecified)
- cytotoxicity at 10 µM: -94.2%

SMILES: COCCN(Cc1ccccn1)Cc1sccc1C
- cytotoxicity at 10 µM: -3.6%

SMILES: CC1=C(C#N)C(=O)N(C)C(=O)/C1=C\C1=Cc2ccccc2OC1
- cytotoxicity at 10 µM: -39.4%

SMILES: Cc1cnc(C)c(N2CCC3(CCCN(C4CCOCC4)C3=O)C2)n1 (stereo unspecified)
- cytotoxicity at 10 µM: -124%

SMILES: CSCCC(O)C(=O)N1CCCN(Cc2ccc(F)cc2)CC1 (stereo unspecified)
- cytotoxicity at 10 µM: 5.14%

SMILES: CN(C)c1cnn(CC(=O)N2CCN(Cc3cccs3)CC2)c(=O)c1
- cytotoxicity at 10 µM: 1.72%

SMILES: CC(C)c1noc(CCC(=O)N2CCN(C)CC2c2ccccc2)n1 (stereo unspecified)
- cytotoxicity at 10 µM: -5.3%

SMILES: Cc1cccc(CN2CCc3nnc(CN4CCCC4=O)n3CC2)n1
- cytotoxicity at 10 µM: 5.31%

SMILES: O=C(CCN1CCOC(C(F)(F)F)C1)NCc1cccc(Cl)c1 (stereo unspecified)
- cytotoxicity at 10 µM: 2.04%

SMILES: CC(C)c1nc(-c2cc(C(=O)N3CCN(C)CC3)c3ccccn23)cs1
- cytotoxicity at 10 µM: 5.77%

SMILES: O=C1NCC2(CCCN(CCc3ccccc3)C2)Oc2ccccc21 (stereo unspecified)
- cytotoxicity at 10 µM: 2.93%

SMILES: Cn1ccnc1CN1CCCN(C(=O)COC2CCCCC2)CC1
- cytotoxicity at 10 µM: -23.9%

SMILES: COC1CCN(C(=O)Nc2ccccc2)CC(=O)N(C)c2ccccc21 (stereo unspecified)
- cytotoxicity at 10 µM: 2.94%

SMILES: CCC(NCCn1cccn1)C(=O)Nc1cc(C)on1 (stereo unspecified)
- cytotoxicity at 10 µM: 13.4%
